Test results published in PMC5708124 (Nature microbiology, 2017).

How the values were obtained:
[1] = system: NF54^Pfs16 late-stage GAMs; assay: Image-based late-stage gametocyte inhibition assay; assay type: cell-based, Plasmodium falciparum; details: in words
Procedure, shortened: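 Day-8 stage IV gametocytes were MACS-purified and set at 10% parasitemia and 0.1% Hct, with 0.4% DMSO final. They were incubated 72 h at 37°C in 5% O₂/5% CO₂/90% N₂, then stained overnight with MitoTracker Red CM-H₂XRos. Confocal imaging counted viable mature gametocytes per imaged area; 5 μM puromycin was the control. Screening used 2 μM in triplicate. Potency used serial dilutions up to 40 μM, three per log, on two independent occasions.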

[2] = system: Dd2 (multidrug-resistant) ABS parasites; assay: Imaging-based asexual blood stage high-throughput assay; assay type: cell-based, Plasmodium falciparum; details: read-out: ABS IC50; multidrug-resistant Dd2, 72 h
[3] = system: HEK293 human embryonic kidney cell line; assay: HEK293 cytotoxicity; assay type: cell-based; details: at 40 μM, 72 h
Procedure, shortened: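 Cells were grown in DMEM with 10% fetal calf serum and seeded at 2,000 cells/well, then left overnight at 37°C in 5% CO₂ to adhere. Test compound was added as a serial dilution with a maximum of 40 μM, at 0.4% DMSO final, for 72 h. Medium was then replaced with serum-free DMEM containing 44 μM resazurin for 4–6 h. Fluorescence was read at 530/595 nm. Two biological replicates.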

[4] = system: male gametes from stage V GAMs; assay: Dual gamete formation assay, male gamete formation; assay type: cell-based, Plasmodium falciparum; details: in words
[5] = system: compound-exposed Pf GAMs in Anopheles stephensi mosquitoes; assay: Membrane-feeding assay with A. stephensi mosquitoes; assay type: in vivo, Plasmodium falciparum; details: for reduction in oocyst density per infected mosquito midgut: GAMs pre-treated at 3x late-stage IC50; for reduction in infection prevalence (percentage of infected mosquitoes): GAMs pre-treated at 3x late-stage IC50, 3 days, then 4 days without compound
Procedure, shortened: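 Day-12 gametocytes were treated 3 days at 1x or 3x their late-stage IC50, with compound refreshed daily, then held 4 days without compound. Controls were 0.25% DMSO and methylene blue at 3x. Stage V cultures (50% Hct, 0.01–0.16% parasitemia) were membrane-fed for 30 min to A. stephensi, kept at 26°C and 78% RH. Midguts were dissected on day 7–8, stained with mercurochrome and oocysts counted blind. Prevalence is the percentage of mosquitoes with at least one oocyst.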

[6] = system: 3D7 (drug-sensitive) ABS parasites; assay: Imaging-based asexual blood stage high-throughput assay; assay type: cell-based, Plasmodium falciparum; details: read-out: ABS IC50; drug-sensitive 3D7, 72 h
Procedure, shortened: (§1)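 Sorbitol-synchronized parasites were seeded at 2% parasitemia and 0.3% Hct and exposed to test compound for 72 h at 37°C in 5% O₂/5% CO₂/90% N₂. Cells were then permeabilized with 0.01% Triton X-100, 0.001% saponin and 5 mM EDTA, and stained with 0.5 μg/mL DAPI for at least 6 h at room temperature in the dark. Confocal imaging used 405 nm excitation. Parasites were counted from spot size and intensity. Two independent cultures.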

[7] = system: NF54^Pfs16 early-stage GAMs; assay: Luciferase-based early-stage gametocyte inhibition assay; assay type: cell-based, Plasmodium falciparum; details: in words
Procedure, shortened: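 Gametocytes on day 1 of gametocytogenesis were set at 10% parasitemia and 0.5% Hct. They were kept in medium with 50 mM N-acetyl-D-glucosamine, refreshed daily. Compound was added at 0.4% DMSO final. Controls were DMSO (0% inhibition) and 5 μM puromycin (100% inhibition). After 72 h at 37°C in 5% O₂/5% CO₂/90% N₂, Steadylite was added, followed by 60 min lysis at room temperature and a luminescence read. Potency used serial dilutions up to 40 μM, three per log, on two independent occasions.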

male GAM exflagellation = assay: Male GAM exflagellation of GAM cultures used for membrane feeding; assay type: cell-based, Plasmodium falciparum; details: GAM cultures exposed at 3x late-stage IC50
[8] = system: female gametes from stage V GAMs; assay: Dual gamete formation assay, female gamete formation; assay type: cell-based, Plasmodium falciparum; details: in words
[9] = system: NITD609-R^Dd2 clone #2 (PfATP4 mutant line); assay: Imaging-based asexual blood stage high-throughput assay; assay type: cell-based, Plasmodium falciparum; details: read-out: ABS IC50, 72 h
Procedure, shortened: as §1

[10] = system: PfMDR1^selY290F late rings; assay: Hb endocytosis by Western blot; assay type: cell-based, Plasmodium falciparum; details: 5′ the IC50 for 5 h
Procedure, shortened: (§2)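 Sorbitol-synchronized parasites were exposed to test compound at 5x IC50 for 5 h, starting at the late ring stage. Lysates were blotted to nitrocellulose and probed overnight at 4°C with rabbit anti-human Hb (1:5,000) and anti-β-actin (1:2,000). Detection was by ECL. Hb band intensities were normalized to β-actin and compared with untreated controls. Repeated on 3–4 independent occasions.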

[11] = system: P. berghei ANKA MRA868 GAMs, Anopheles stephensi mosquitoes; assay: In vivo transmission-blocking effect; design: species or system P. berghei in CD-1 mice; details: mice given two doses 12 h apart: 100 mg/kg GNF compounds, 30 mg/kg DHA
Dd2-B2 parasites = assay: Heme fractionation assay; assay type: cell-based, Plasmodium falciparum; details: for heme fractionation effect compared to untreated controls: 0.1 to 2′ IC50
[12] = system: PfMDR1 mutant lines versus parental ABS parasites (Dd2-B2, FCB); assay: Drug susceptibility profiling of HHQ-resistant lines in ABS parasites; assay type: cell-based, Plasmodium falciparum; details: for susceptibility in GNF-Pf-5668-3C4D2 compared to PfMDR1^edF1072L: i.e. higher IC50 values
[13] = system: cultured P. berghei liver-stage parasites; details: cited from earlier work
Dd2-B2 late rings = assay: Hb endocytosis by Western blot; assay type: cell-based, Plasmodium falciparum; details: 5′ the IC50 for 5 h, normalized to DMSO control
Procedure, shortened: as §2

[14] = system: PfMDR1^selY290F parasites; assay: Heme fractionation assay; assay type: cell-based, Plasmodium falciparum; details: for Hz and total heme iron levels: MQ with increasing concentrations, LMF at 1–2′ IC50
Procedure, shortened: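 Early ring-stage, sorbitol-synchronized parasites were exposed to test compound at 0.1, 0.25, 0.5, 1 and 2x the ABS IC50. Heme species were fractionated and normalized to the number of cells analyzed, counted by flow cytometry of an aliquot. Significance was tested by two-tailed t-tests.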

[15] = system: P. berghei ANKA MRA868 ABS parasites; assay: 4-day Peters test; assay type: in vivo, P. berghei in CD-1 mice; details: 4 doses, 96 h post infection
Procedure, shortened: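 Female CD-1 mice (5 weeks old, 22–25 g; four per group) were infected intraperitoneally with 1x10⁶ parasites. The test compound was given intraperitoneally at 2, 24, 48 and 72 h after infection, in 20% DMSO in water. Controls were solvent only and DHA at 30 mg/kg. Parasitemia was read by microscopy at 96 h. Groups were randomized and blinded. The 100 mg/kg groups were tested once.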

[16] = system: Pf ABS parasites and GAMs; details: cited from earlier work
[17] = all exposure levels up to 2′ IC50, 32 h
[18] = PfMDR1^selY290F (GNF-Pf-5660-2B6H1)

SMILES | late-stage gametocytocidal activity [1] | IC50 [2] | inhibition of HEK293 cells [3] | reduction in oocyst density per infected mosquito midgut [5] | reduction in infection prevalence (percentage of infected mosquitoes) [5] | IC50 [6] | early-stage gametocytocidal activity [7] | reduction in male GAM exflagellation rates (male GAM exflagellation) | IC50 [9] | activity against liver-stage parasites [13] | reduction of Hb levels within parasites (Dd2-B2 late rings) | other results
CC(C)(C)c1ccc(O)c(CNC2CCCCC2)c1 [GNF-Pf-5310] | potent | < 25 nM | < 50% | 73% | no reduction | < 25 nM | potent | no effect | < 25 nM |  |  | activity on male gametes / exflagellation [4]: no activity; activity on female gamete formation [8]: no activity
CCOC(=O)C1=C(C)NC2=C(C(=O)CC(c3ccc(OC)c(OC)c3)C2)C1c1ccccc1Cl (centres unmarked) [GNF-Pf-5660] | potent | < 25 nM | no inhibition | 95–99% | 97% | < 25 nM | potent | 98% | < 25 nM | inactive | 32% | Hb levels within parasites [10]: unchanged; reduction in oocyst burden [11]: 21%; reduction in the number of infected mosquitoes [11]: 25%; fold decrease in Hz levels compared with untreated controls (Dd2-B2 parasites; 0.1′ the IC50 value): 1.5 fold; fold reduction in Hz levels (Dd2-B2 parasites; 0.25′ to 2′ IC50): 2.3 fold; Hb concentration per parasite (Dd2-B2 parasites; [17]): unchanged; free heme concentration per parasite (Dd2-B2 parasites; [17]): unchanged; fold increase in IC50 compared to parental Dd2-B2 ([12]; GNF-Pf-5660-selected clone 2B6H1, PfMDR1 Y290F (AB 100%)): 248 fold; fold higher exposure levels than in Dd2-B2 giving similar profile of reduced Hz and total heme iron ([14]; PfMDR1^selY290F): > 160 fold; reduction of parasitemia compared to vehicle-treated mice ([15]; 70 mg/kg intraperitoneal): 22%; reduction of parasitemia compared to vehicle-treated mice ([15]; 100 mg/kg intraperitoneal): 65%
COc1ccc(C2CC(=O)C3=C(C2)NC(C)=C(C(=O)OC(C)C)C3c2ccccc2C)cc1OC (centres unmarked) [GNF-Pf-5640] | potent | < 25 nM | < 50% |  |  | < 25 nM | potent |  | < 25 nM | inactive |  | fold increase in IC50 compared to parental Dd2-B2 ([12]; GNF-Pf-5640-selected clone 2C4C3, PfMDR1 S1075I): 77 fold; fold increase in IC50 compared to parental Dd2-B2 ([12]; GNF-Pf-5640-selected clone 3H9C7, PfMDR1 Y290F): 79 fold
CCCCN(CCCC)CC(O)c1cc(Cl)cc2c1-c1ccc(Cl)cc1/C2=C/c1ccc(Cl)cc1 (centres unmarked) [LMF, Lumefantrine] |  |  |  |  |  |  |  |  |  |  | no significant changes | heme fractionation effect compared to untreated controls (Dd2-B2 parasites): little or no effect; fold higher susceptibility versus Dd2-B2 ([12]; PfMDR1^edF1072L): 3.1 fold; fold increased susceptibility versus Dd2-B2 ([12]; PfMDR1^edS1075I): unchanged; fold higher susceptibility versus Dd2-B2 [12, 18]: 1.9 fold; susceptibility in GNF-Pf-5668-3C4D2 compared to PfMDR1^edF1072L [12]: decreased susceptibility; Hz and total heme iron levels [14]: reduction
OC(c1cc(C(F)(F)F)nc2c(C(F)(F)F)cccc12)C1CCCCN1 (centres unmarked) [MQ, mefloquine] |  |  |  |  |  |  |  |  |  |  | no significant changes | heme fractionation effect compared to untreated controls (Dd2-B2 parasites): little or no effect; fold decrease in Hz levels (Dd2-B2 parasites; 2′ the IC50): 1.6 fold; fold increased susceptibility compared to wild-type Dd2-B2 ([12]; GNF-Pf-5668-3C4D2 line (four pfmdr1 copies + F1072L (AB 69%))): 1.4 fold; fold higher susceptibility versus Dd2-B2 ([12]; PfMDR1^edF1072L): 3.6 fold; fold increased susceptibility versus Dd2-B2 ([12]; PfMDR1^edS1075I): 1.4 fold; fold higher susceptibility versus Dd2-B2 [12, 18]: 2.0 fold; susceptibility in GNF-Pf-5668-3C4D2 compared to PfMDR1^edF1072L [12]: decreased susceptibility; Hz and total heme iron levels [14]: reductions
CC(=O)N1CCN(c2ccc(CN(C(=O)/C=C/c3ccc(C(C)(C)C)cc3)[C@@H](Cc3ccccc3)C(=O)N3CCN(Cc4ccc(C#N)cc4)CC3)cc2)CC1 [ACT-451840] |  |  |  |  |  |  |  |  |  |  |  | activity against Pf ABS parasites and GAMs [16]: low nanomolar; fold decreased susceptibility versus Dd2-B2 ([12]; PfMDR1^edF1072L): 16 fold; fold decreased susceptibility versus Dd2-B2 ([12]; PfMDR1^edS1075I): 5.5 fold; fold decreased susceptibility versus Dd2-B2 ([12]; PfMDR1^selY290F): 45 fold
CCCOC(=O)C1=C(C)NC2=C(C(=O)CC(c3ccc(OC)c(OC)c3)C2)C1c1ccccc1F (centres unmarked) [GNF-Pf-5668] | potent | < 25 nM | < 50% | 95–99% | 57% | < 25 nM | potent | 70% | < 25 nM | inactive |  | reduction in oocyst burden [11]: No effect; reduction in the number of infected mosquitoes [11]: No effect; fold increase in IC50 compared to parental Dd2-B2 ([12]; GNF-Pf-5668-selected clone 3C4D2, PfMDR1 F1072L (AB 67%)): 37 fold; reduction of parasitemia compared to vehicle-treated mice ([15]; 70 mg/kg intraperitoneal): 43%; reduction of parasitemia compared to vehicle-treated mice ([15]; 100 mg/kg intraperitoneal): 91%
